Assay results from different studies.
Protocols differ between the studies behind these lines. pIC50: −log10 of the molar value.
Effect on: cell growth or viability

Cc1cccc(-n2ncc(Cl)c(Cl)c2=O)c1
pIC50 (NCI-H2122; resazurin; 96 h): 5.94

COc1c2c(cc3c1OCO3)[C@]13C=C[C@H](OC)C[C@@H]1[N@](C2)C[C@H]3OC(=O)c1ccco1
pIC50 (A2780; WST-1): < 5.00

CCCCCCCCCCCCCCCC[N+](C)(C)C
pIC50 (LLC-PK1; MTT): 5.22

O=c1c2ccccc2nc(S)n1-c1ccccc1
viability (LoVo; LDH; 200 µg/mL, 24 h): 63%

O=c1ccc2ccc3occc3c2o1
pIC50 (RD; WST-1; 48 h): 4.89

O=C(O)CCCc1ccc(N(CCCl)CCCl)cc1
pIC50 (A2780; CCK-8; 48 h): < 4.30

O=C(O)C(Cl)Cl
pIC50 (LoVo; MTT; 72 h): < 4.30

N.N.[Cl][Pt][Cl]
GI50 (LoVo; ATP luminescence): 1.7 µg/mL

O=c1ccc2cc3ccoc3cc2o1
pIC50 (RD; WST-1; 48 h): 4.55

c1ccc2c(c1)[I+]c1ccccc1-2
pIC50 (Caco-2; trypan blue; 48 h): ~8.00

COc1c2c(cc3c1OCO3)[C@]13C=C[C@H](OC)C[C@@H]1[N@](C2)C[C@H]3OC(=O)c1ccoc1
pIC50 (A2780; WST-1): < 5.00
